Rows were chosen to be rich in hits. Some 1.6% of all compounds tested hit in one or more screens of this group.
NR2E3 ag-1: inhibitors of NR2E3-RetCOR corepressor binding, primary screen, NR2E3 agonist project, biochemical, TR-FRET, GST-NR2E3, biotin-RetCOR; Photoreceptor-specific nuclear receptor (Homo sapiens), Q9Y5X4; 1536-well; inhibition of corepressor binding, % at 4.78 µM; 0.12% of 320,000 active;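 active = percent inhibition above the cutoff of mean plus 3 SD of all tested compounds, set per screening campaign, cut at about 20% in these data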;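 note: 0% = DMSO wells and 100% = biotin wells as full block of FRET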
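System: GST-tagged NR2E3 plus biotinylated RetCOR corepressor; Buffer or medium: pH 7.5 Tris-based buffer; Probe or stimulus: RetCOR corepressor, biotinylated, 7 nM; Doses: compound at 4.8 µM, single dose; Schedule: 5 h incubation at 4 °C; Technique: time-resolved FRET; Evaluation: percent inhibition of TR-FRET ratio; Replication: one well per compound, singlicate testing.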
PG9 Ab binder: binders of HIV-1 gp120 antibody PG9, primary screen, biochemical, TR-FRET; inhibition, % at 6.7 µM; AID 624416, 2012; 0.43% of 360,000 active; TR-FRET gp120-PG9 antibody binding; in the data active = inhibition above about 8.5%
VLA-4 inh: inhibition in human VLA-4 binding assay, primary screen, VLA-4 allosteric modulator project, MLPCN library, flow cytometry, VLA-4 expressing cells; Integrin alpha-4 (Homo sapiens), P13612; inhibition, % (about 7 µM as worked out from the volumes in the protocol); AID 2557, 2010; ligand binding flow cytometry; 0.2% of 330,000 active; in the data active = inhibition above about 50%
Target sequence (P13612 whole entry, looked up): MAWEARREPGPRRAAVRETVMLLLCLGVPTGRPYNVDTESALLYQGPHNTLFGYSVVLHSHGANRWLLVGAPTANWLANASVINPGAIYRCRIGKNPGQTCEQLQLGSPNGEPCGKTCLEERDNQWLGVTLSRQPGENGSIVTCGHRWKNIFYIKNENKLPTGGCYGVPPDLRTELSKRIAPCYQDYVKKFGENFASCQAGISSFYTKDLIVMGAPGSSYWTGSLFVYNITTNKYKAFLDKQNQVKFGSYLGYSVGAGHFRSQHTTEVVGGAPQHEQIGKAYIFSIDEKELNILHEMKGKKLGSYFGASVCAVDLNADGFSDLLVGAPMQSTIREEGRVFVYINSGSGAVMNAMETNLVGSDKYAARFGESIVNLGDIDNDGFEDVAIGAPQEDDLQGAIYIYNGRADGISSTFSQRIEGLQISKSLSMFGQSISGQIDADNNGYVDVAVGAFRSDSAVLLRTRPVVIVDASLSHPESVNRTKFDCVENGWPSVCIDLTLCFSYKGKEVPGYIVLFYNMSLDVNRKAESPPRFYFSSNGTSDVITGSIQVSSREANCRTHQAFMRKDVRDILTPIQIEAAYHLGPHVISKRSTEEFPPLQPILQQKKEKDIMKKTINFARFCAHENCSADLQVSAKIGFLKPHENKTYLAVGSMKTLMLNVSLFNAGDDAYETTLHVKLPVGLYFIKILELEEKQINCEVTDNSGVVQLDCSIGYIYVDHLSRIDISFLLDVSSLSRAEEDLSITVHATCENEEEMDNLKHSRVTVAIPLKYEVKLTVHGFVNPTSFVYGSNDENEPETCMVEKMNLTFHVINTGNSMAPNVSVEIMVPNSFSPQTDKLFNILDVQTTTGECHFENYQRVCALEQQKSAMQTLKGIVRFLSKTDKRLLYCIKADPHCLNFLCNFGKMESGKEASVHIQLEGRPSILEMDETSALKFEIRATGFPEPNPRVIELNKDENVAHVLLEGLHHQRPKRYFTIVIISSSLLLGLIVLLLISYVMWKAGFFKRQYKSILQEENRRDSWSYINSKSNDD
Rev-erbA mod: modulators of Rev-erb alpha DNA binding, primary screen, biochemical, FITC-DNA, fluorescence polarization, uHTS; activity, % at 10 µM; 0.79% of 370,000 active; AID 1259318, 2017; Rev-erbα–FITC-DNA binding, 90 min; Nuclear receptor subfamily 1 group D member 1 (Homo sapiens), P20393;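 active = activity above about 14%, limit read from the data; passing the limit was not always enough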;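 note: 0% = DMSO wells with 35 nM protein and 100% = DMSO wells with 750 nM protein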
NR2E3 ag-2: NR2E3 agonists in two-hybrid cells, primary screen, cell-based, luminescence, CHO-S, Gal4-NCOR/VP16-NR2E3 | AID 602229, 2012 | luciferase | inhibition of corepressor binding, % at 3.98 µM | 0.35% of 360,000 active;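 active = inhibition above the mean of all tested compounds plus 3 SD, cut at about 70% in these data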;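 note: 0% = DMSO with NR2E3 transfected cells and 100% = cells lacking NR2E3 construct; higher means lower luciferase signal from less NR2E3 corepressor binding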
NR2E3 ag confirm: NR2E3 agonist confirmation in cells, cell-based, luminescence, CHO-S two-hybrid; shares compounds with NR2E3 ag-2; CHO-S mammalian two-hybrid NR2E3-NCOR, luciferase luminescence; inhibition, % at 3.98 µM; 51% of 2,300 active; AID 624378, 2012;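 active = average inhibition above a cutoff equal to the mean inhibition of all tested compounds plus one SD, cut at about 70% in these data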;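 note: 0% = DMSO in NR2E3 cells and 100% = DMSO in cells lacking NR2E3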
GAL4-VP16 luc: GAL4-VP16 reporter modulators, confirmation, counter-screen for NR2E3 agonist project, cell-based, luminescence, CHO-S, high throughput. AID 624379, 2012. inhibition, % at 3.98 µM. 29% of 2,300 active. shares compounds with NR2E3 ag-2. CHO-S GAL4-VP16 luciferase reporter;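 active = mean inhibition above a cutoff equal to the average over all tested compounds plus one standard deviation, cut at about 70% in these data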;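 note: luciferase from a UAS reporter driven by GAL4-VP16 transactivation; 0% = DMSO with VP16-transfected cells and 100% = DMSO with cells lacking VP16; higher means less reporter light so more repression of VP16 activity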
* = called active by the depositor; i = inactive; nt = not tested or not shown.

SMILES	NR2E3 ag-1	PG9 Ab binder	VLA-4 inh	Rev-erbA mod	NR2E3 ag-2	NR2E3 ag confirm	GAL4-VP16 luc
CC1=C(O)c2ccccc2C(=O)C1=O	nt	-19.4	nt	2.2	53.0	84.9*	48.9
Cc1cc(/C=N/n2cnnc2)c(C)n1-c1ccc(OCc2ccccc2F)cc1	4.3	-0.6	-1.1	0.5	66.3	95.5*	79.2*
COc1ccc(CNC(=O)c2sc(=O)n(Cc3cc(Cl)ccc3OC)c2C)cc1	nt	-3.7	nt	4.7	38.6	nt	nt
COc1ccc(C2C(C(=O)Nc3cc(OC)c(OC)c(OC)c3)CCC(=O)N2c2ccc(OC)cc2)cc1 (centres undefined)	nt	nt	nt	0.1	nt	nt	nt
CCC(C)Nc1nc(-c2ccccn2)nc2ccccc12 (centres undefined)	1.7	2.7	-4.0	-3.4	99.8*	98.6*	56.1
COc1ccc(N2CCN(c3ccc(NC(=O)c4ccc5c(c4)OCO5)cc3C#N)CC2)cc1	4.1	nt	13.4	nt	-22.7	nt	nt
CC1CCCN(c2ncnc3c2cnn3-c2ccc(Cl)cc2)C1 (centres undefined)	1.1	1.2	-16.1	-0.4	91.9*	82.8*	69.3
COC(=O)[C@]12C[C@H](CC(=O)N3CCCC3)C(=O)N(Cc3cccc4ccccc34)C1=C[C@H](COCc1ccccc1)O[C@@H]2C	nt	nt	nt	-6.3	nt	nt	nt
O=C1c2cccc3c(N4CCCCC4)ccc(c23)C(=O)N1c1ccccn1	1.9	-0.6	-7.9	-1.2	-1.4	nt	nt
CC[C@@H]1C=C(C(=O)O)[C@H](c2ccc(Cl)cc2)N1S(=O)(=O)c1ccc(C)cc1	nt	0.0	-40.4	-2.0	-32.1	nt	nt
CC1Sc2ccc(S(=O)(=O)N3CCC(C(=O)Nc4ccc(Cl)cc4)CC3)cc2NC1=O (centres undefined)	-2.4	-1.1	-31.4	7.5	102.6*	93.6*	74.8*
O=C(NNC(=O)c1c(O)c2ccccc2[nH]c1=O)c1ccccc1Br	4.0	1.0	3.8	1.1	-27.2	nt	nt
Cc1nc(NCc2ccco2)c2c(C)c(C)sc2n1	5.1	-1.3	0.2	6.2	97.0*	95.4*	68.1
CCN1C(=O)/C(=C2/C=Cc3cc(C)ccc3N2CC)N(C)C1=S	-17.3	-23.4	-1.0	-1.7	-15.6	nt	nt
Cc1cccc(-n2ncc3c2CCCC3NC(=O)c2ccncc2)c1C (centres undefined)	nt	2.0	nt	4.3	83.0*	85.1*	76.8*
COc1ccc(NC(=O)C2Cc3c(-c4cccc(C(C)=O)c4)ccnc3O2)cn1 (centres undefined)	nt	-0.5	nt	0.5	-25.1	nt	nt
COc1ccc(/C=C2/CSC/C(=C/c3ccc(OC)c(OC)c3)C2=O)cc1OC	nt	0.5	nt	-8.4	63.7	37.9	29.0
CCOC(=O)c1c(SCC(=O)Nc2nccs2)nc(C)c(C)c1C	nt	-0.4	-0.6	-1.3	-137.8	nt	nt
COc1cccc(-c2nnc3n2N=C(C(C)(C)C)CS3)c1	3.2	0.4	3.0	-1.7	68.8	29.5	50.8
COc1ccc(OCC(=O)Nc2ccc3oc(-c4ccncc4)nc3c2)cc1	-0.2	-2.0	-4.9	-4.8	-0.6	nt	nt
Cc1ccc(CS(=O)(=O)c2ncc(Cl)c(C(=O)Nc3nnc(C(C)C)s3)n2)cc1	-1.6	-1.6	2.3	-3.0	56.8	56.6	14.1
Cc1ccc(C2=CC(=O)CC(C)(C)C2=O)cc1	nt	-0.3	nt	1.1	nt	nt	nt
COC(=O)c1cc(C(c2ccccc2O)C2CCC(C)(C)O2)n2ccccc12 (centres undefined)	nt	nt	nt	-2.4	nt	nt	nt
CCc1nnc(NC(=O)c2nc(S(=O)(=O)Cc3ccc(C)cc3)ncc2Cl)s1	3.1	-2.5	0.5	1.3	53.9	58.6	12.8
Cc1ccc(NS(=O)(=O)c2c(C)nc3sccn3c2=O)cc1	0.7	0.4	6.9	-3.9	-15.6	nt	nt
SMILES	NR2E3 ag-1	PG9 Ab binder	VLA-4 inh	Rev-erbA mod	NR2E3 ag-2	NR2E3 ag confirm	GAL4-VP16 luc
C[C@H]1CN(C[C@H](Cc2ccccc2)C(=O)NCC(=O)O)CC[C@@]1(C)c1cccc(O)c1	nt	nt	nt	-3.5	nt	nt	nt
NC(=S)NN=C1c2ccccc2-c2cc(Br)ccc21	nt	0.2	nt	9.9	85.0*	-5.3	-26.9
Cc1ccc(C(=O)N(C)[C@H]2C[C@H]3c4[nH]c5c(-c6ccccc6)cccc5c4CCN3C(=O)[C@H]2[C@H](C)O)cc1	nt	-0.6	nt	3.3	nt	nt	nt
CCN(CC)C(=O)c1cccc(-c2csc(C(C)(O)c3ccc(F)c(F)c3)n2)c1 (centres undefined)	nt	nt	nt	nt	51.2	41.8	39.1
CCn1cc(C(=O)NC2CCCc3c2cnn3-c2cccc(C)c2C)cn1 (centres undefined)	-0.1	-0.4	-2.9	1.2	104.9*	94.8*	88.3*
COc1ccc(NC(=O)c2sc(=O)n(Cc3ccc(F)c(Cl)c3)c2C)cc1OC	nt	0.1	nt	7.1	57.4	75.7*	28.5
CC(C)CN(C[C@@H](OP(=O)(O)O)[C@H](Cc1ccccc1)NC(=O)O[C@H]1CCOC1)S(=O)(=O)c1ccc(N)cc1	nt	nt	nt	1.2	nt	nt	nt
COc1cccc(-c2nnc3n2N=C(c2ccc(Cl)cc2)CS3)c1	nt	nt	nt	-3.5	nt	nt	nt
S=C(SCc1c(Cl)cccc1Cl)N1CCSCC1	nt	-0.5	nt	1.3	nt	nt	nt
CCOc1cc(/C=C(\C#N)C(N)=O)ccc1OCc1c(C)no[n+]1[O-]	0.4	0.5	0.0	-0.4	15.5	nt	nt
COC(=O)[C@H]1C[C@@]2(N3CCCC3)c3ccccc3N[C@H]2N1S(C)(=O)=O	nt	nt	nt	-6.5	nt	nt	nt
Cc1sc2ncnc(NCCc3ccc(S(N)(=O)=O)cc3)c2c1C	2.1	-0.3	10.2	5.1	89.3*	93.5*	77.0*
C=CC[n+]1c(-c2ccc(Cl)cc2Cl)csc1Nc1ccc(NC(C)=O)cc1	-2.8	-1.0	4.8	4.0	68.2	73.2*	56.4
CCC(c1nnnn1-c1ccc2c(c1)OCCO2)N1CCN(c2ccc(F)cc2)CC1 (centres undefined)	nt	nt	nt	nt	53.7	53.1	48.5
Cn1nc(CC(=O)Nc2ccc3c(c2)OCCO3)c2ccccc2c1=O	0.6	-0.5	25.3	4.8	97.8*	91.5*	72.7*
CC(C)Cn1c(N)c(C(=O)CSc2ccc3c(c2)OCCO3)c(=O)n(C)c1=O	-4.7	1.8	-3.7	-1.8	59.4	92.2*	85.0*
C=CC[n+]1c(/C=C2\C=Cc3cc(C)ccc3N2CC)ccc2ccccc21	0.3	-6.9	i	-4.6	89.8*	98.4*	90.6*
